Data on 3 molecules can be found in ChEMBL document CHEMBL6083194, “Discovery and evaluation of 3-(2-isocyanobenzyl)-1H-indole derivatives as potential quorum sensing inhibitors for the control of Pseudomonas aeruginosa infections in vitro” (RSC Med Chem, 2024).

≈ marks a conversion by molar mass, not a printed value. Calls of active or inactive are those of the source. No cut-off for these calls is given here.

Assay [1] is described as follows: Inhibition of quorum sensing system in Pseudomonas aeruginosa PAO1. The procedure, abridged:
(§1)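 Plate screen. CV026 grown overnight in LB with 50 μg ml−1 kanamycin; 15 μl seeded into 15 ml LB agar (1.0% agarose) containing 20 μM C4-HSL. PAO1 plates run in parallel. Test colonies inoculated by toothpick, incubated overnight at 37 °C. Ring of colourless viable cells around the colony scored as inhibition.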

Assay [2] is described as follows: Inhibition of quorum sensing system in Chromobacterium violaceum CV026. The method, boiled down:
as §1

Assay [3] concerns Pseudomonas aeruginosa. As to the kind of experiment: Inhibition of biofilm formation in Pseudomonas aeruginosa PAO1 incubated for 24 hrs crystal violet staining based SEM assay. It is filed as functional, organism-based.
For assay [4], the system named is Pseudomonas aeruginosa. As to the kind of experiment: Inhibition of biofilm formation in Pseudomonas aeruginosa PAO1 at 1/2 times MIC incubated for 24 hrs crystal violet staining based SEM assay. It is filed as functional.
Assay [5] deals with Pseudomonas aeruginosa. Put plainly: Inhibition of biofilm formation in Pseudomonas aeruginosa PAO1 at 1/4 times MIC incubated for 24 hrs crystal violet staining based SEM assay. It is filed as functional.
Assay [6] relates to Pseudomonas aeruginosa. Put plainly: Inhibition of pyocyanin production in Pseudomonas aeruginosa PAO1 at 1/2 time MIC incubated for 18 hrs. It is filed as functional. The method, boiled down:
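Overnight PAO1 in LB diluted to OD600 = 0.05, subcultured 5–7 h to mid-log, rediluted to OD600 = 0.05. 5 mL with compound grown 18 h at 37 °C, 200 rpm. Supernatant extracted with 3 mL chloroform, back-extracted into 0.2 M HCl, absorbance at 520 nm.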

For assay [7], the system named is Pseudomonas aeruginosa. As to the kind of experiment: Inhibition of rhamnolipid production in Pseudomonas aeruginosa PAO1 at 1/2 to 1/4 times MIC by orcinol method. It is filed as functional, organism-based. The method, boiled down: (§2)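 Overnight PAO1 diluted 1:100 into LB with compound, 37 °C, 180 rpm; DMSO control. Supernatant (100 μL) mixed with 900 μL 0.19% orcinol in 53% H2SO4, heated 30 min at 80 °C, cooled, read at 421 nm.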

The subject of assay [8] is Pseudomonas aeruginosa. As to the kind of experiment: Antibacterial activity against Pseudomonas aeruginosa PAO1 by serial dilution method. It is filed as functional. The procedure, abridged: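 PAO1 in LB, 37 °C. MIC by CLSI 2-fold serial dilution in Mueller–Hinton broth, inoculum 1–5 × 10^5 CFU mL−1, DMSO stocks. Growth curves: overnight culture diluted to OD600 = 0.05, subcultured to mid-log, rediluted to OD600 = 0.05, 3 mL with compound; OD620 read at 1, 3, 5, 7, 9, 11 and 24 h at 37 °C; DMSO negative control.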

Assay [9] has as its system Pseudomonas aeruginosa. As to the kind of experiment: Inhibition of rhamnolipid production in Pseudomonas aeruginosa PAO1 at 1/2 times MIC by orcinol method. It is filed as functional. The procedure, abridged:
as §2

Assay [10] deals with Pseudomonas aeruginosa. As to the kind of experiment: Inhibition of rhamnolipid production in Pseudomonas aeruginosa PAO1 at 1/4 times MIC by orcinol method. It is filed as functional. The method, boiled down:
as §2

For assay [11], the system named is Pseudomonas aeruginosa. Put plainly: Inhibition of biofilm formation in Pseudomonas aeruginosa PAO1 at 25 ug/ml incubated for 24 hrs crystal violet staining based assay. It is filed as functional. The method, boiled down: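 PAO1 grown statically for 24 h in LB ± compound in 24-well plates. Planktonic cells removed; attached cells stained with 0.05% crystal violet, rinsed, dissolved in 95% ethanol, read at OD570. DMSO negative, resveratrol positive control; SD from three independent experiments.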

In assay [12] the test system is Pseudomonas aeruginosa. As to the kind of experiment: Induction of biofilm eradication in Pseudomonas aeruginosa PAO1 at 25 ug/ml by crystal violet staining based assay. It is filed as functional. As to conditions: dose 25 µg/ml. The method, boiled down: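 PAO1 biofilms grown overnight at 37 °C in LB in 24-well plates, washed with PBS, then fresh LB with compound added and grown overnight again. Washed, methanol-fixed, crystal violet stained, ethanol solubilised, read at OD570. DMSO negative, resveratrol positive control.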

Assay [13] deals with Pseudomonas aeruginosa. As to the kind of experiment: Anti-virulence effect in Pseudomonas aeruginosa PAO1 assessed as decrease in protease level at 25 ug/ml. It is filed as functional. Set-up: scale not given: the % may be the effect or the level left. As to conditions: dose 25 µg/ml. The procedure, abridged: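 Overnight PAO1 culture diluted 1:100 into LB with compound (6.25–25 μg mL−1), grown at 37 °C and 180 rpm; DMSO and RSV (25 μg mL−1) as controls. Culture supernatant mixed with 2% azocasein in 1 M Tris–HCl pH 8.0 for 15 min at 37 °C. Reaction stopped with 10% TCA, centrifuged, NaOH added, read at OD440.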

The test system of assay [14] is Pseudomonas aeruginosa. Put plainly: Anti-virulence effect in Pseudomonas aeruginosa PAO1 assessed as inhibition of pyocyanin production at 25 ug/ml. It is filed as functional. The arrangement: scale not given: the % may be the effect or the level left. As to conditions: dose 25 µg/ml. The procedure, abridged:
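Overnight PAO1 culture in LB at 37 °C, diluted to OD600 0.05 and subcultured 5–7 h to mid-log phase, then re-diluted to OD600 0.05. Grown 18 h at 37 °C and 200 rpm with compound (6.25, 12.5, 25 μg mL−1) or DMSO. Supernatant extracted into chloroform, back-extracted into 0.2 M HCl, read at 520 nm.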

In assay [15] the test system is Pseudomonas aeruginosa. Put plainly: Anti-virulence effect in Pseudomonas aeruginosa PAO1 assessed as inhibition of rhamnolipid production at 25 ug/ml. It is filed as functional. Set-up: scale not given: the % may be the effect or the level left. As to conditions: dose 25 µg/ml. The procedure, abridged: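 PAO1 culture supernatant from growth with compound (6.25–25 μg mL−1) at 37 °C and 180 rpm, or with DMSO or RSV (25 μg mL−1) as controls. Orcinol assay: 100 μL sample plus 0.19% orcinol in 53% H2SO4, heated 30 min at 80 °C, cooled, read at 421 nm. At least three experiments in triplicate.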

Assay [16] relates to Pseudomonas aeruginosa. As to the kind of experiment: Anti-virulence effect in Pseudomonas aeruginosa PAO1 assessed as inhibition of EPS production at 25 ug/ml. It is filed as functional. Set-up: scale not given: the % may be the effect or the level left. The note with it: dose 25 µg/ml. The method, boiled down: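 PAO1 grown with compound (6.25–25 μg mL−1) in 24-well plates for 24 h at 37 °C and 180 rpm; DMSO and RSV (25 μg mL−1) as controls. Biofilms washed with water, then treated with 0.9% NaCl, 5% phenol and 0.2% hydrazine sulfate. Held 1 h in the dark, read at OD490. Three independent experiments.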

Broadly, the inhibition is the drop in the measured response relative to a control, in per cent. The term MIC denotes the lowest concentration that inhibits growth of the organism. As for `N#Cc1ccccc1Cc1c[nH]c2ccccc12`, the inhibition result is “Active; Strong Inhibition Observed” in assay [1], “Active; Showed Higher Activity” in [2], “Dose-dependent-effect” with Pseudomonas aeruginosa [3] and “Active; Showed Higher Activity Than Positive Control Rsv” in the assay with Pseudomonas aeruginosa [6]. The figures for the “inhibition (INH)” value in the assay with Pseudomonas aeruginosa [4] and in the assay with Pseudomonas aeruginosa [5] were 38% and 15%, respectively. In addition, the inhibition result with Pseudomonas aeruginosa [7] was “Active”. In the assay on Pseudomonas aeruginosa [8], the minimum inhibitory concentration (MIC) was found to be 96 µg/mL (≈ 413 µM).

In the case of `COc1ccc2[nH]cc(Cc3ccccc3C#N)c2c1`, the inhibition entry in assay [1] is “Active; Strong Inhibition Observed”; in [2], “Active; Showed Higher Activity”; in the assay on Pseudomonas aeruginosa [3], “Dose-dependent-effect”; with Pseudomonas aeruginosa [6], “Active; Showed Higher Activity Than Positive Control Rsv”. The “inhibition (INH)” value in the assay on Pseudomonas aeruginosa [4] came to 7%; in the assay with Pseudomonas aeruginosa [9], 44%; in the assay on Pseudomonas aeruginosa [10], 30%. Besides, the inhibition entry with Pseudomonas aeruginosa [7] was “Active”. The MIC against Pseudomonas aeruginosa [8] was 6 µg/mL (≈ 22.9 µM).

Regarding `Oc1ccc(/C=C/c2cc(O)cc(O)c2)cc1` [RESVERATROL], in the assay with Pseudomonas aeruginosa [3], the inhibition result was “Dose-dependent-effect”. Also, the “inhibition (INH)” value in the assay with Pseudomonas aeruginosa [6] was determined as 38%. The inhibition at 25 µg/mL in the assay on Pseudomonas aeruginosa [11] was found to be 55%. Also, the Activity came to 47% with Pseudomonas aeruginosa [12]; 26% in the assay on Pseudomonas aeruginosa [13]; 26% in the assay on Pseudomonas aeruginosa [14]; 12% in the assay with Pseudomonas aeruginosa [15]; 22% in the assay with Pseudomonas aeruginosa [16].
